Results published in publication PMC8239543 (Clinical and Translational Science, 2021).
Where two headings read alike, the source gives them in different places.

Key:
[1] = cited from earlier work
[2] = cited from earlier work; remark: listed apart in the source
[3] = Phase I safety and tolerability assessment; format: in vivo, human; settings: for safety and tolerability: multiple administration, healthy adults
Outline: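 Healthy Japanese men took 600 mg orally four times daily on day 1 and days 3–9. Monitoring throughout covered symptoms, physical examination, and supine blood pressure and pulse. It also covered temperature, oxygen saturation, weight, hematology, biochemistry, coagulation and spot urinalysis. ECGs were 12-lead plus monitor, and adverse events were recorded.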

[4] = cited from earlier work; remark: listed apart in the source
[5] = test system: TMPRSS2; settings: cited from earlier work
[6] = test system: SARS‐CoV‐2 infection of a cell line derived from human airway epithelial cells (Calu‐3); settings: cited from earlier work
[7] = Solubility / Biopharmaceutics Classification System class; format: physicochemical; settings: inferred from solubility and structure-suggested poor permeability
[8] = in vivo
[9] = Population PK; design: species or system human; settings: for Food effect against fasted on KA: covariate multiplier
Outline: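 Plasma GBPA came from 14 multiple-dose subjects (372 points) and 10 earlier single-dose fasted subjects (47 points). Modelling used NONMEM with FOCE and interaction. Doses were converted to GBPA equivalents by molecular-weight ratio. One- and two-compartment models with first-order absorption and linear elimination were tested, with additive, proportional or combined residual error. Between-subject variability and interoccasion variability were log-normal, and food condition was tested as a covariate.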

[10] = format: in vivo, human; settings: for AUC(0-t) / Tmax / half-life / Cmax: male, human, plasma, 600 mg; for AUC(0-t) / Tmax / half-life: oral; for AUC(0-t): AUC4h; for Cmax: po, 600 mg camostat mesylate oral
Outline: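 Night doses were fasted. Cohort 1 took daytime doses after a meal, except a fasted day-1 morning dose. Cohort 2 dosed 30 min premeal on day 1, then 1 h premeal. Plasma GBPA was measured by LC-MS/MS and analysed noncompartmentally. Food ratios came from a mixed-effects model on ln Cmax and AUC24h.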

[11] = test system: SARS‐Cov‐2 infection; settings: read-out: EC50 value of GBPA that inhibited SARS-CoV-2 infection; cited from earlier work
[12] = Cohort 2, Day 1, 30 min before a meal
[13] = Cohort 2, Day 3, 1 h before a meal
[14] = Cohort 2, Day 9, 1 h before a meal
[15] = Cohort 1, Day 1, Fasted, mean (SD)
[16] = Cohort 1, Day 3, Fed, mean (SD)
[17] = Cohort 1, Day 9, Fed, mean (SD)
[18] = Cohort 2, Day 1, 30 min before a meal, mean (SD)
[19] = Cohort 2, Day 3, 1 h before a meal, mean (SD)
[20] = Cohort 2, Day 9, 1 h before a meal, mean (SD)

Structure (SMILES): CN(C)C(=O)COC(=O)Cc1ccc(OC(=O)c2ccc(NC(=N)N)cc2)cc1.CS(=O)(=O)O [camostat mesylate, dimethylcarbamoylmethyl 4‐(4‐guanidinobenzoyloxy)phenylacetate monomethanesulfonate]
- presence in plasma after oral administration [1]: not detectable
- half-life in human plasma [2]: ≤ 1 min
- findings in safety laboratory values, vital signs, or ECG parameters ([3]; 600 mg q.i.d.): no clinically significant findings
- serious adverse events or deaths ([3]; 600 mg q.i.d.): no serious adverse events or deaths
- safety and tolerability ([3]; 600 mg q.i.d.): no safety concerns were raised
- safety and tolerability ([3]; 600 mg q.i.d., listed as Camostat mesylate): safe and tolerated
- QTcF change from baseline ([3]; all subjects): ≤ 60 ms
- QTcF interval ([3]; any postbaseline visit, all subjects): ≤ 480 ms
- solubility [4]: soluble
- TMPRSS2 inhibition [5]: inhibited
- SARS-CoV-2 infection of Calu-3 cells [6]: prevented
- Biopharmaceutics Classification System class [7]: class 3
- human equivalent dose converted from the dog NOAEL [8]: 3333 mg

Structure (SMILES): N=C(N)Nc1ccc(C(=O)Oc2ccc(CC(=O)O)cc2)cc1 [GBPA, 4‐(4‐guanidinobenzoyloxy)phenylacetic acid]
- Food effect against fasted on KA ([9]; 30 min before a meal, FIXED): 1.0 FIXED
- Food effect against fasted on KA ([9]; 1 h before a meal, FIXED): 1.0 FIXED
- Food effect against fasted on KA ([9]; Fed): 0.0807
- Absorption rate constant (KA) ([9]; PopPK fixed effect estimate): 5.91 h⁻¹
- Lag time ([9]; PopPK fixed effect estimate): 0.319 h
- IOV on FA ([9]; interoccasion variability): 35.8 % CV
- IOV on KA ([9]; interoccasion variability): 105 % CV
- Proportional residual error ([9]; intra-subject variability): 0.39 % CV
- Vd/F ([9]; male, human, plasma, oral): 904 L
- clearance ([9]; male, human, plasma, oral): 11300 mL/min
- exposure of GBPA compared with the fasted state ([10]; 1 h before a meal): no significant difference
- AUC4h against fasted, geometric mean ratio (95% confidence interval) ([10]; Cohort 1, Day 3, Fed): 0.31 (0.23, 0.43)
- Cmax against fasted, geometric mean ratio (95% confidence interval) ([10]; Cohort 1, Day 3, Fed): 0.28 (0.18, 0.42)
- AUC4h against fasted, geometric mean ratio (95% confidence interval) ([10]; Cohort 1, Day 9, Fed): 0.30 (0.21, 0.43)
- Cmax against fasted, geometric mean ratio (95% confidence interval) ([10]; Cohort 1, Day 9, Fed): 0.27 (0.17, 0.42)
- AUC4h against fasted, geometric mean ratio (95% confidence interval) [10, 12]: 0.43 (0.29, 0.64)
- Cmax against fasted, geometric mean ratio (95% confidence interval) [10, 12]: 0.50 (0.31, 0.86)
- AUC4h against fasted, geometric mean ratio (95% confidence interval) [10, 13]: 0.53 (0.31, 0.91)
- Cmax against fasted, geometric mean ratio (95% confidence interval) [10, 13]: 0.57 (0.30, 1.08)
- AUC4h against fasted, geometric mean ratio (95% confidence interval) [10, 14]: 0.79 (0.46, 1.37)
- Cmax against fasted, geometric mean ratio (95% confidence interval) [10, 14]: 0.95 (0.51, 1.75)
- Cmax and AUC relative to values under fasted conditions ([10]; administered after a meal and at 30 min before a meal): not more than 50%
- exposure of GBPA compared with the fasted state ([10]; after a meal and 30 min before a meal): significantly lower
- AUC(0-t) [10, 15]: 683 ng·h/mL
- AUC(0-t) [10, 16]: 206 ng·h/mL
- AUC(0-t) [10, 17]: 194 ng·h/mL
- AUC(0-t) [10, 18]: 227 ng·h/mL
- AUC(0-t) [10, 19]: 366 ng·h/mL
- AUC(0-t) [10, 20]: 556 ng·h/mL
- Tmax ([10]; Tmax, Cohort 1, Day 1, Fasted, median (range)): 1 h
- Tmax ([10]; Tmax, Cohort 1, Day 3, Fed, median (range)): 2 h
- Tmax ([10]; Tmax, Cohort 1, Day 9, Fed, median (range)): 2 h
- Tmax ([10]; Tmax, Cohort 2, Day 1, 30 min before a meal, median (range)): 1 h
- Tmax ([10]; Tmax, Cohort 2, Day 3, 1 h before a meal, median (range)): 1 h
- Tmax ([10]; Tmax, Cohort 2, Day 9, 1 h before a meal, median (range)): 1 h
- half-life ([10]; half-life, plasma GBPA elimination): < 2 h
- Tmax ([10]; median Tmax, fasted conditions, 30 min before a meal, and 1 h before a meal): 1 h
- Tmax ([10]; median Tmax, fed conditions): 2 h
- half-life ([10]; t1/2, Cohort 1, Day 1, Fasted, mean (SD), n = 6): 1.58 h
- half-life ([10]; t1/2, Cohort 1, Day 3, Fed, mean, n = 2): 1.33 h
- half-life ([10]; t1/2, Cohort 1, Day 9, Fed, mean (SD), n = 3): 1.16 h
- half-life ([10]; t1/2, Cohort 2, Day 1, 30 min before a meal, mean (SD)): 1.35 h
- half-life ([10]; t1/2, Cohort 2, Day 3, 1 h before a meal, mean (SD), n = 6): 1.05 h
- half-life ([10]; t1/2, Cohort 2, Day 9, 1 h before a meal, mean (SD)): 0.962 h
- Cmax [10, 15]: 371 ng/mL
- Cmax [10, 16]: 95.8 ng/mL
- Cmax [10, 17]: 93.5 ng/mL
- Cmax [10, 18]: 177 ng/mL
- Cmax [10, 19]: 218 ng/mL
- Cmax [10, 20]: 367 ng/mL
- EC50 [11]: 0.178 µM
